From PubChem
This is a sample that favours compounds with a hit; in the whole collection about 2.6% have one here.
SENP1 inh: blocks the human SENP1 SUMO protease catalytic domain | Q9P0U3 | recombinant SENP1 catalytic domain, CyPet-SUMO1-YPet FRET cleavage | inhibition, % at 10 µM | 360,000 tested, 0.21% active;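 active = inhibition at least 30% at 10 µM, raw YFP signal under a set limit, fluorescence ratio 0.5 to 1.5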;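 also: 0% = enzyme with DMSO and 100% = no enzyme wells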
Target sequence (Q9P0U3 419-644 limits assumed): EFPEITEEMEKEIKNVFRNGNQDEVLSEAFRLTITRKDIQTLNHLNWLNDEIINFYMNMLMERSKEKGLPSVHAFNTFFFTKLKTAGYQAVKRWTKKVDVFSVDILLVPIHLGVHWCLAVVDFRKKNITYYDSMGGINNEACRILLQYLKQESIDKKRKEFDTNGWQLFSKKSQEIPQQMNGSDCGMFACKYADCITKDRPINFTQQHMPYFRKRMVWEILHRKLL
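system = hSENP1 catalytic domain, recombinant | reagent = SFCypet-SUMO1-SFYpet substrate at 25 nM | doses = one dose per compound, 10 µM, 0.5% DMSO | incubation = enzyme reaction for 50 min at room temperature, dark | measured by = FRET, CFP and YFP emission | controls = no-enzyme low, enzyme-DMSO high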
SENP6 block: inhibitors of human SENP6 protease. Q9GZR1. Recombinant SENP6 catalytic domain, aminoluciferin luminescence. inhibition, % at 10 µM. 330,000 tested, 1.8% active;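 active = inhibition above about 50% at the single tested dose, limit read from the data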;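 also: plate controls were DMSO wells with enzyme for no effect and DMSO wells lacking enzyme for full effect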
SENP8 block-1: inhibitors of human SENP8 protease; recombinant SENP8, Nedd8 substrate fluorescence; AID 602440; inhibition, % at 20 µM; 360,000 tested, 0.64% active; Q96LD8; in the data active = inhibition mostly above about 40%, no sharp cut-off; inactive = mostly below about 27%
Platelet DG rel: platelet dense granule release activity | human platelet-rich plasma, SFLLRN dense granule ATP release, luminescence | inhibition, %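 (compounds screened at 7.5 µM in platelet-rich plasma)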 | 300,000 tested, 0.22% active | AID 1663;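 active = mean replicate score, as percent of positive control, at or above 50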
SENP8 block-2: inhibitors of human SENP8 protease | Q96LD8 | 330,000 tested, 1.2% active | purified SENP8, Z-RLRGG-aminoluciferin cleavage, luminescence | inhibition, % at 10 µM; in the data active = inhibition above about 50%
SENP7 block: SENP7 protease inhibition | recombinant SENP7, Z-RLRGG-aminoluciferin luminescence, 40 min | inhibition, % at 5 µM | 330,000 tested, 1.5% active | AID 434973;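 active = inhibition above about 50% at the single test dose, limit read from the data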;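 also: plate controls were DMSO with enzyme for no effect and no enzyme buffer wells for full effect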
Target sequence (Q9BQF6 706-1050 limits assumed): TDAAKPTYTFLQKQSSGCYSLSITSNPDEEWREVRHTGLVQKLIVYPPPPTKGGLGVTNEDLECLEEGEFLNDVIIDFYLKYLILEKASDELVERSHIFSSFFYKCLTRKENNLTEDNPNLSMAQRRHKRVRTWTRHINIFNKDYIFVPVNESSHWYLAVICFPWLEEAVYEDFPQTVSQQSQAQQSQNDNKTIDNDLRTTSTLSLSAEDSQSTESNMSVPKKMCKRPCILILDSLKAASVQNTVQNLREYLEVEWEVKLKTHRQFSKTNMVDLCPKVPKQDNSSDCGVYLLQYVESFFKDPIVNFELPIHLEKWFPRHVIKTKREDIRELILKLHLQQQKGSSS
SENP8 conf: confirmation of human SENP8 protease inhibitors. shares compounds with SENP7 block. Recombinant SENP8, Z-RLRGG-aminoluciferin luminescence, 60 min. inhibition, % at 12.5 µM. 6,200 tested, 40% active;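 active = mean inhibition across replicates above about 50%, limit read from the data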
SENP6 conf: human SENP6 inhibition, confirmed; shares compounds with SENP7 block; inhibition, % at 12.5 µM; 6,200 tested, 58% active; recombinant SENP6, Z-RLRGG-aminoluciferin luminescence; AID 488915
SENP7 conf: confirmation of human SENP7 protease inhibitors; 6,200 tested, 69% active; shares compounds with SENP7 block; inhibition, % at 12.5 µM; recombinant SENP7, Z-RLRGG-aminoluciferin luminescence, 40 min
Casp3 SENP sel: inhibits human caspase-3 in SENP selectivity test; shares compounds with SENP7 block; purified caspase-3, Z-DEVD-aminoluciferin luminescence, 60 min; inhibition, % at 12.5 µM; 6,200 tested, 60% active; AID 488918;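 active = mean inhibition above about 50%, limit read from the data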;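 also: plate controls were enzyme with DMSO for no effect and wells without caspase-3 for full effect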
Luc interf: counter-screen for SENP inhibitors: luminescence interference; 6,200 tested, 39% active; shares compounds with SENP7 block; inhibition, % at 12.5 µM; Pre-incubated SENP8/Z-RLRGG-aminoluciferin, luciferase luminescence interference; AID 488919;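 active = mean inhibition above about 50% when retested at one dose, limit read from the data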;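 also: plate controls were DMSO wells with completed reaction for no effect and substrate without enzyme for full effect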
Numbers without * were called inactive; i = inactive; ? = inconclusive; · = no result given.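 The calls were made as follows, unless noted: active = mean inhibition above about 50% in the one-dose retest (limit read from the data); inactive = the rest.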

SMILES | SENP1 inh | SENP6 block | SENP8 block-1 | Platelet DG rel | SENP8 block-2 | SENP7 block | SENP8 conf | SENP6 conf | SENP7 conf | Casp3 SENP sel | Luc interf
COc1nsnc1NS(=O)(=O)c1ccc(NC(=S)NC(=O)c2cccnc2)cc1 | 1 | 54* | 16 | 1 | 24 | 30 | 55* | 51* | 82* | 84* | 55*
CCCc1ccc(-c2ccc(F)c(N)c2)nc1 | 0 | 95* | -7 | ? | 94* | 96* | 94* | 97* | 103* | 97* | 96*
Cc1cccc(/N=C/c2c(O)ccc3oc4c(c23)CCCC4)n1 | 4 | 7 | -16 | -6 | 6 | 2 | · | · | · | · | ·
C[Si](C)(C)n1ccnc1 | -1 | 0 | 10 | -8 | -4 | -6 | · | · | · | · | ·
O=C(COc1ccc2ccccc2c1)Nc1nccs1 | -5 | 61* | 3 | -14 | 66* | 77* | 42 | 89* | 99* | 81* | 76*
O=C(Nc1ccc2c(c1)OCO2)c1cnc(Cl)c(Cl)c1 | 0 | 59* | 8 | · | 45 | 61* | 4 | 52* | 85* | 69* | 10
CCC(=O)Nc1ccc2c(c1)C(=O)c1ccccc1C2=O | 3 | 16 | 18 | 1 | 8 | 38 | · | · | · | · | ·
CSc1ccc(-c2sc(Nc3ccccc3)n[n+]2-c2ccccc2)cc1 | -74 | 3 | -9 | 0 | -2 | 3 | · | · | · | · | ·
O=C(c1cc(-c2ccc(O)cc2)on1)N1CCCC1 | 7 | 39 | 10 | 16 | 14 | 7 | · | · | · | · | ·
CCc1ccn2cc(-c3ccc4c(c3)OCO4)nc2c1 | 5 | 96* | -412 | 50* | 94* | 97* | 97* | 98* | 102* | 96* | 96*
Cc1ccc(NC(=O)/C(Cl)=C\c2ccccc2)cc1 | 2 | 94* | 17 | 5 | 86* | 91* | 83* | 87* | 100* | 84* | 75*
COc1ccc(-c2cc3nc4n(c(=O)c3s2)CCC4)cc1 | 0 | 95* | -337 | 23 | 91* | 96* | 12 | 62* | 81* | 76* | 12
Cc1ccsc1C(=O)Nc1ccc2c(c1)OCCO2 | 1 | 86* | -4 | 25 | 85* | 92* | 90* | 90* | 99* | 95* | 91*
CCCC(/C=C/c1ccc(OC(C)=O)cc1)=C1/c2ccccc2C(=O)N1c1ccccc1 | -23 | 10 | -128 | · | -1 | -2 | · | · | · | · | ·
Cc1ccoc1C(=O)Nc1ccc2ccccc2c1 | -1 | 97* | -2 | 29 | 96* | 99* | 96* | 98* | 102* | 96* | 92*
Cc1ncc(C(O)c2ccc(N(C)C)cc2)n1Cc1ccccc1 (stereo unspecified) | 2 | · | 8 | · | · | · | · | · | · | · | ·
O=C1c2ccccc2C(=O)N1CCOc1ccccc1Cl | 1 | 51* | 9 | -2 | 37 | 59* | 32 | 48 | 78* | 47 | 56*
COc1ccc(C=CC(=O)c2ccc([N+](=O)[O-])cc2)cc1 | 6 | · | 5 | · | · | · | · | · | · | · | ·
Oc1cccc(Nc2ncnc3ccccc23)c1 | -1 | 3 | -5 | -2 | -1 | 11 | · | · | · | · | ·
Cc1csc(NC(=O)c2cccc(C)c2C)n1 | -1 | -3 | 6 | 4 | -4 | 3 | · | · | · | · | ·
COc1ccc2oc(C(=O)Nc3ccc(N4CCOCC4)cc3)c(C)c2c1 | -24 | -12 | -127 | -19 | -4 | -18 | · | · | · | · | ·
N/C(=N\OC(=O)CCC1CCCC1)c1ccccn1 | 1 | 87* | 7 | -6 | 67* | 68* | 82* | 80* | 95* | 91* | 83*
NNC(=O)Cc1cccc2ccc(Cl)cc12 | 4 | · | 20 | · | · | · | · | · | · | · | ·
COc1cccc(/C=N/Nc2ncnc(N)c2[N+](=O)[O-])c1OC | 2 | 68* | 20 | 32 | 17 | 72* | 38 | 46 | 64* | 77* | 21
O=C(O)c1cccc(C(=O)Nc2cccc(NC(=O)C3CCCO3)c2)c1 (stereo unspecified) | 1 | 57* | 6 | 21 | 42 | 49 | 74* | 71* | 91* | 67* | 47
SMILES | SENP1 inh | SENP6 block | SENP8 block-1 | Platelet DG rel | SENP8 block-2 | SENP7 block | SENP8 conf | SENP6 conf | SENP7 conf | Casp3 SENP sel | Luc interf
O=C(/C=C\Nc1ccccn1)c1ccc(Cl)cc1 | -33 | 95* | -180 | · | 95* | 8 | 36 | 77* | 88* | 75* | 31
O=C(NC(=S)NNS(=O)(=O)c1ccccc1)c1ccc([N+](=O)[O-])cc1 | 1 | -8 | 11 | 18 | -6 | -2 | · | · | · | · | ·
O=C(Nc1nc2ccccc2s1)c1ccc(Cl)s1 | 3 | 77* | -289 | 4 | 67* | 82* | 14 | 50 | 51* | 41 | 17
N#C/C(=C(/O)C(Cl)(Cl)Cl)c1nc2ccccc2[nH]1 | -9 | 96* | 29 | -9 | 87* | 75* | 90* | 90* | 100* | 91* | 55*
CC(=O)Nc1ccc(-c2csc(Nc3ncccn3)n2)cc1 | 0 | 1 | 8 | 5 | -8 | 18 | · | · | · | · | ·
O=C(Nc1ccc2[nH]c(=S)sc2c1)c1ccccc1 | -6 | 34 | -14 | 18 | 42 | 52* | 66* | 67* | 88* | 83* | 74*
CC(C)S(=O)(=O)c1nsc2nc(=O)c(/C=C3\C=Nc4ccccc43)c(N)n12 | -34 | 2 | -138 | -1 | 7 | 12 | · | · | · | · | ·
O=C(NNC(=O)c1cc2cc(Br)ccc2oc1=O)c1ccc(O)cc1 | 13 | -11 | 16 | 2 | -5 | 5 | · | · | · | · | ·
O=C(Cn1cc(SCc2ccc(F)cc2)c2ccccc21)N1CCOCC1 | 2 | 58* | 18 | 0 | 16 | 22 | 50* | 48 | 79* | 27 | 36
COC(=O)c1sccc1N/N=C/c1ccc(OC)c(OC)c1OC | -1 | 21 | -405 | 13 | 2 | 3 | · | · | · | · | ·
O=C(NCc1ccc2c(c1)OCO2)C1CC(=O)N(CCc2ccc(F)cc2)C1 (stereo unspecified) | -1 | -14 | -5 | -4 | 0 | -5 | · | · | · | · | ·
COc1cc2ccccc2cc1C(=O)Nc1ccc(O)cc1 | -28 | 63* | -89 | 3 | 44 | 57* | 8 | 37 | 87* | 60* | 3
CCCCc1ccc(-c2ccc(Br)cc2)nc1 | 1 | 68* | 14 | -1 | 58* | 10 | 30 | 34 | 51* | 46 | 40
Cn1c2c(sc1=O)CCC2 | 3 | · | 3 | · | · | · | · | · | · | · | ·
